Reference: article PMC9545559 (International Journal of Cancer, 2022)

Assays:
Format in all cases: in vivo, human
[1] = system: patients with untreated locally advanced or metastatic PDAC; assay: Phase II safety and adverse events; settings: for patients with dose reduced due to occurrence of AEs: n = 24, combination ivaltinostat + gemcitabine + erlotinib; for Anemia, Number of patients (%) / Anorexia, Number of patients (%) / Fatigue, Number of patients (%) / Febrile neutropenia, Number of patients (%) / Neutropenia, Number of patients (%) / Pneumonia, Number of patients (%) / Thrombocytopenia, Number of patients (%): treatment-related
Procedure, shortened: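 Patients on ivaltinostat 250 mg/m2 IV with gemcitabine 1000 mg/m2 IV (days 1, 8, 15) and erlotinib 100 mg/day orally, 28-day cycles. Vital signs, AEs, ADRs, serious AEs, ECG and clinical laboratory tests checked on days 1, 8 and 15 of each cycle. AEs graded by NCI CTCAE v4.0. Safety set: all patients given ≥1 dose.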

[2] = system: patients with untreated locally advanced or metastatic PDAC; assay: Phase I 3 + 3 dose escalation; settings: Level III: ivaltinostat 312.5 mg/m^2 + gemcitabine + erlotinib; four patients
Procedure, shortened: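 3 + 3 escalation: ivaltinostat IV from 187.5 to 250 or 312.5 mg/m2, plus gemcitabine 1000 mg/m2 IV on days 1, 8, 15 and erlotinib 100 mg/day orally in 28-day cycles. DLT graded by NCI CTC v4.0: grade 4 neutropenia ≥6 days, grade 3/4 thrombocytopenia with bleeding, grade 3 neutropenia with fever >38.5°C, or drug-related nonhematologic grade 3/4 toxicity. MTD: ≤1 DLT per six-patient cohort.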

[3] = Pharmacokinetic analysis of ivaltinostat in the phase I study; settings: first day after single administration, mean
[4] = 24 subjects, ivaltinostat + gemcitabine + erlotinib

Compound: C#Cc1cccc(Nc2ncnc3cc(OCCOC)c(OCCOC)cc23)c1 [erlotinib, reference compound]
- patients with dose reduced due to occurrence of AEs [1]: no patient received a reduced dose

Compound: Nc1ccn([C@@H]2O[C@H](CO)[C@@H](O)C2(F)F)c(=O)n1 [gemcitabine, reference compound]
- patients with dose reduced due to occurrence of AEs [1]: 12.5%

Compound: CN(C)CCCNC(=O)/C(=C/CCCCC(=O)NO)COc1cccc2ccccc12 [ivaltinostat]
- dose-limiting toxicity (DLT) [2]: A DLT, febrile neutropenia grade 3
- drop-out of the study due to intolerable AEs [1]: no cases
- subjects with ADRs of grade 3 or 4 severity ([1]; 15 of 24 subjects): 62.5%
- ADR: decreased appetite ([1]; 24 subjects): 11 events
- ADR: decreased platelet count ([1]; 24 subjects): 15 events
- ADR: nausea ([1]; 24 subjects): 10 events
- ADR: rash ([1]; 24 subjects): 11 events
- ADR: vomiting ([1]; 24 subjects): 10 events
- ADRs with grade 3 or 4 severity ([1]; 24 subjects): 26 events
- grade 5 (death) events ([1]; 24 subjects): no grade 5 (death) events
- AEs reported [1, 4]: 218 events
- adverse drug reactions (ADRs) [1, 4]: 114 events
- patients with dose reduced due to occurrence of AEs [1]: 12.5%
- treatment-related grade 3 or 4 anemia ([1]; n = 24, text): 16.7%
- treatment-related grade 3 or 4 neutropenia ([1]; n = 24, text): 33.3%
- treatment-related grade 3 or 4 thrombocytopenia ([1]; n = 24, text): 29.2%
- Anemia, Number of patients (%) ([1]; Grade 3 (n = 24)): 4 (16.7) patients (%)
- Anorexia, Number of patients (%) ([1]; Grade 3 (n = 24)): 2 (8.3) patients (%)
- Fatigue, Number of patients (%) ([1]; Grade 3 (n = 24)): 2 (8.3) patients (%)
- Febrile neutropenia, Number of patients (%) ([1]; Grade 3 (n = 24)): 2 (8.3) patients (%)
- Neutropenia, Number of patients (%) ([1]; Grade 3 (n = 24)): 3 (12.5) patients (%)
- Pneumonia, Number of patients (%) ([1]; Grade 3 (n = 24)): 0 patients (%)
- Thrombocytopenia, Number of patients (%) ([1]; Grade 3 (n = 24)): 4 (16.7) patients (%)
- Anemia, Number of patients (%) ([1]; Grade 4 (n = 24)): 0 patients (%)
- Anorexia, Number of patients (%) ([1]; Grade 4 (n = 24)): 0 patients (%)
- Fatigue, Number of patients (%) ([1]; Grade 4 (n = 24)): 0 patients (%)
- Febrile neutropenia, Number of patients (%) ([1]; Grade 4 (n = 24)): 0 patients (%)
- Neutropenia, Number of patients (%) ([1]; Grade 4 (n = 24)): 5 (20.8) patients (%)
- Pneumonia, Number of patients (%) ([1]; Grade 4 (n = 24)): 1 (4.2) patients (%)
- Thrombocytopenia, Number of patients (%) ([1]; Grade 4 (n = 24)): 3 (12.5) patients (%)
- Anemia, Number of patients (%) ([1]; Total grade 3 and 4 (n = 24)): 4 (16.7) patients (%)
- Anorexia, Number of patients (%) ([1]; Total grade 3 and 4 (n = 24)): 2 (8.3) patients (%)
- Fatigue, Number of patients (%) ([1]; Total grade 3 and 4 (n = 24)): 2 (8.3) patients (%)
- Febrile neutropenia, Number of patients (%) ([1]; Total grade 3 and 4 (n = 24)): 2 (8.3) patients (%)
- Neutropenia, Number of patients (%) ([1]; Total grade 3 and 4 (n = 24)): 8 (33.3) patients (%)
- Pneumonia, Number of patients (%) ([1]; Total grade 3 and 4 (n = 24)): 1 (4.2) patients (%)
- Thrombocytopenia, Number of patients (%) ([1]; Total grade 3 and 4 (n = 24)): 7 (29.2) patients (%)
- Cmax ([3]; 187.5 mg/m^2 iv, n=3): 9553 ng/mL
- Terminal half-life ([3]; 187.5 mg/m^2 iv, n=3): 7.3 h
- Cmax ([3]; 250 mg/m^2 iv, n=3): 8062 ng/mL
- Terminal half-life ([3]; 250 mg/m^2 iv, n=3): 5.7 h
- Cmax ([3]; 312.5 mg/m^2 iv, n=4): 12 782 ng/mL
- Terminal half-life ([3]; 312.5 mg/m^2 iv, n=4): 6.6 h
